From paper PMC2212267 (The Journal of Experimental Medicine, 1998)
Where no end group is shown, it is not given here. 5,6‑carboxyfluorescein = 5,6-carboxyfluorescein

Assays:
[1] = biological target: I-A^k (Mus musculus, UniProt P01910+P06343); experiment: FACS binding of biotinylated MBP peptides to live L cell transfectants; conditions: β9 mutant I-A^k H9V; among 4A, 4E, 4Y; Fig. 1 a
Method in brief: (§1)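 Live L cell transfectants (wild-type or β9-mutant I-A, 5 × 10^5 cells) washed, then incubated 4 h at 37°C, 7% CO2 with 200 μM biotinylated MBP analogue in RPMI 1640/1% BSA. Washed twice, then streptavidin–Quantum red/PE for 20 min on ice. MHC level read with FITC anti-Aβk,u mAb 10-2.16; propidium iodide viability stain. Net binding is mean fluorescence minus nontransfected L cells plus peptide, divided by FITC signal, then normalized to 4A peptide on wild-type transfectant.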

[2] = biological target: T1, I-A^u (Mus musculus, UniProt P06344+P14438); experiment: as above; conditions: wild-type I-A^u; among 4A, 4E, 4Y; Fig. 1 a
T1 sequence (P14438 1-227): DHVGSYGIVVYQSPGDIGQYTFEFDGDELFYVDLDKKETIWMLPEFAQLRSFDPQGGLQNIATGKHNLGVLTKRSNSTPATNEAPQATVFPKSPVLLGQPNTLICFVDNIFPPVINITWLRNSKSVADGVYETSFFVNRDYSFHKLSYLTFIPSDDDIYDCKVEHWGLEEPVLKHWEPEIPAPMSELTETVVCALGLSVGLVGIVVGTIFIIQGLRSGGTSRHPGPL
T1 sequence (P06344 28-263): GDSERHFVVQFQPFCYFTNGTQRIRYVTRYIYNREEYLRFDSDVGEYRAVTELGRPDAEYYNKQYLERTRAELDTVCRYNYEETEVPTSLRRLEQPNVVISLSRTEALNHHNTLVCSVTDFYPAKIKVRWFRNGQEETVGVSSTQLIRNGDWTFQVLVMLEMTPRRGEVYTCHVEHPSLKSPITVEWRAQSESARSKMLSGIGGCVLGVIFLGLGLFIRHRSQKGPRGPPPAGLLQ
Method in brief: as §1

[3] = tested on: MBP-responsive T cell lines; experiment: Proliferation responses of MBP-responsive T cell lines; type: cell-based; conditions: unpublished data (Rabinowitz, J.D.)
[4] = biological target: T1, I-A^u; experiment: Peptide dissociation kinetics from purified MHC protein; type: binding; conditions: fluorescein-labeled peptide, pH 5.3, 37°C, HPSEC; Fig. 4 b
[5] = biological target: I-A^u class II MHC protein, purified (mouse); experiment: peptide dissociation kinetics followed by HPSEC with fluorescence detection
[6] = biological target: I-A^k class II MHC protein, wild type, on L cell transfectants (mouse); experiment: flow cytometry on cells

Sequence of I-A^k (P01910 24-256): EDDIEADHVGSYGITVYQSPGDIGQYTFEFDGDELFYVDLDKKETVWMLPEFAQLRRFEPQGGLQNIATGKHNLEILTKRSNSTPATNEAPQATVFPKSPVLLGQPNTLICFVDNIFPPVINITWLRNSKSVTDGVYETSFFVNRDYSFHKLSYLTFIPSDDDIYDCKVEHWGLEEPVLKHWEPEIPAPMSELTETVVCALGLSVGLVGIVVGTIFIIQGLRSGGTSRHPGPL
Sequence of I-A^k (P06343 28-263): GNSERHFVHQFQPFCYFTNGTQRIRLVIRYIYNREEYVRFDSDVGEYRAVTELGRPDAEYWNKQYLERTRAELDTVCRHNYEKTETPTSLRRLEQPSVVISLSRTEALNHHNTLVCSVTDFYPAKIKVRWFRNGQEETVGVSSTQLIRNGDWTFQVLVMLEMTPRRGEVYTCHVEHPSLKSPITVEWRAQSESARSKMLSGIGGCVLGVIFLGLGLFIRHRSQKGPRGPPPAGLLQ

In the case of “4Y: MBP peptide with residue 4 lysine replaced with tyrosine (Ac-ASQYRPSQRHGSK-biotin)”, the “peptide preference of I-A^k H9V in FACS binding” value [1] is reported as “prefers” and the “peptide preference of I-A^u in FACS binding” value [2] is reported as “prefers”.

With ISQAVAASQKRPSQRSKY [ova-MBP] the “proliferation responses of a series of MBP-responsive T cell lines” value [3] was “abrogated proliferation responses” and the “slower dissociation from I-A^u than wild-type MBP Ac1-12” value [4] was roughly 80 fold.

ISQAVAASQYRPSQRSKY [ova-MBP K4Y] was tested, and the “proliferation responses of a series of MBP-responsive T cell lines” value [3] was “abrogated proliferation responses”.

B1: ova-MBP K4Y, fluorescein-labelled (peptide)
peptide: {5,6‑carboxyfluorescein}-ISQAVAASQYRPSQRSKY
B1 showed a dissociation half-time (t 1/2) [5] greater than 200 h and a fold increase in stability of binding over wild-type MBP [5] greater than 1000 fold.

B2: ova-MBP (NH2-terminally extended MBP peptide), fluorescein-labelled (peptide)
peptide: {5,6‑carboxyfluorescein}-ISQAVAASQKRPSQRSKY
B2 showed a fold slower dissociation than wild-type MBP Ac1-12 [5] of 80 fold.

B3: biotinylated MBP Ac1-13 K4E (rat MBP sequence) (peptide)
peptide: Ac-ASQERPSQRHGSK-biotin
Molecule B3 has a fold improvement of binding over MBP Ac1-11 4A [6] of 2 fold and a fold improvement of binding over wild-type MBP [6] greater than 20 fold.
